Measurements taken from ChEMBL document CHEMBL1287804, “Synthesis, binding studies and molecular modeling of novel cannabinoid receptor ligands” (Bioorg Med Chem, 2010).
Activity calls are given as the source filed them. No cut-off for these calls is given here.

Experiments:
[1] = biological target: T1, Fatty-acid amide hydrolase 1 (Rattus norvegicus) (UniProt P97612); test: Inhibition of FAAH-mediated [14C]anandamide hydrolysis in rat brain membrane assessed as [14C]-ethanolamine production up to 50 uM after 30 mins by scintillation counting; type: cell membranes
T1 sequence (whole entry): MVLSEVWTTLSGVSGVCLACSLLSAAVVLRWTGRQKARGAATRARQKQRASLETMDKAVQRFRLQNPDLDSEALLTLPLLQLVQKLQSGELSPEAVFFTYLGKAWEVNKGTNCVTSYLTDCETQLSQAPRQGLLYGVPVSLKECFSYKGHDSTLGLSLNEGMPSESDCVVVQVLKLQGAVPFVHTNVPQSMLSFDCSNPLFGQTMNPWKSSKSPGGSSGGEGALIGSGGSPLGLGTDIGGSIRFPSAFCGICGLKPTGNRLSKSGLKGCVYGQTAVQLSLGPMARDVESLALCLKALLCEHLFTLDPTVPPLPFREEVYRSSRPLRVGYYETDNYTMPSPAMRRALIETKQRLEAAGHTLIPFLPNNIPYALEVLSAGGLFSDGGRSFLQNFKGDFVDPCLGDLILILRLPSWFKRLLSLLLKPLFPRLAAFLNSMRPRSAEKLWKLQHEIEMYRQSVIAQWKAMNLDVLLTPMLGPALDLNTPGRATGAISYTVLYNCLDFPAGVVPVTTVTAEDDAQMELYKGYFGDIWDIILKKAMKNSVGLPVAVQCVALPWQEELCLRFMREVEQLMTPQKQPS

Cannabinoid receptor 1 [2] = biological target: T2, Cannabinoid receptor 1 (Homo sapiens, UniProt P21554); test: Displacement of [3H]-CP-55940 from human recombinant CB1 receptor expressed in HEK293 cells; type: cell-based
T2 sequence (P21554 whole entry): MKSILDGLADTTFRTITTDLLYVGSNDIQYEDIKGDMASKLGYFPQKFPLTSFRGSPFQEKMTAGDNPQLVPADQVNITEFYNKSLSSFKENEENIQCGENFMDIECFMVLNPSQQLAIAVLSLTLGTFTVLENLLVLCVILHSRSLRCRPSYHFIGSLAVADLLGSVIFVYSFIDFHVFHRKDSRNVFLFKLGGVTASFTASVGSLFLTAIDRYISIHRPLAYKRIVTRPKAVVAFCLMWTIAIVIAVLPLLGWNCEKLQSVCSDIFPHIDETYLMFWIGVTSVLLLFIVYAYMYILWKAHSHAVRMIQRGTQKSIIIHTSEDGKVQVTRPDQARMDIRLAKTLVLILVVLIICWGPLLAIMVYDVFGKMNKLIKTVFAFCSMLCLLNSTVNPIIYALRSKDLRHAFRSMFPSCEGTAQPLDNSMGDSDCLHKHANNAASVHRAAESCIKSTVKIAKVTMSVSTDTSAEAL
How it was run: (§1)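 Radioligand binding with human recombinant CB1 and CB2 receptors. The highest concentration tested was 10 µM, and percent displacement was recorded at that concentration. IC50 and Ki were calculated for each receptor. The selectivity index is Ki(CB1)/Ki(CB2).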

Cannabinoid receptor 1 [3] = biological target: T2, Cannabinoid receptor 1; test: Displacement of [3H]-CP-55940 from human recombinant CB1 receptor expressed in HEK293 cells at 10 uM; type: cell-based; how it was run: as §1
Cannabinoid receptor 2 [4] = biological target: T3, Cannabinoid receptor 2 (Homo sapiens, UniProt P34972); test: Displacement of [3H]-CP-55940 from human recombinant CB2 receptor expressed in HEK293 cells; type: cell-based
T3 sequence (P34972 whole entry): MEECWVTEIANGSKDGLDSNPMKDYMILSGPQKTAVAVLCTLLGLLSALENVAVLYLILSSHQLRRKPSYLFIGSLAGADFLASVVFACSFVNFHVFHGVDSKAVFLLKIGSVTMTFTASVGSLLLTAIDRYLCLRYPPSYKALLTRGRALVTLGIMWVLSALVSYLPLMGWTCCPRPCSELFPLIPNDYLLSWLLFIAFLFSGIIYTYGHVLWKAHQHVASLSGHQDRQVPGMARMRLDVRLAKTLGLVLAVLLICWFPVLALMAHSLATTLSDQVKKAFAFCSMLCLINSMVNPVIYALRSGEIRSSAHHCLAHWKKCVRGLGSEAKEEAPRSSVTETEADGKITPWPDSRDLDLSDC
How it was run: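 Radioligand binding assay on human recombinant CB2 receptor. The read-out was percent displacement of radioligand at the highest concentration tested. IC50 values were determined, and Ki values were calculated from them.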

Cannabinoid receptor 2 [5] = biological target: T3, Cannabinoid receptor 2; test: Displacement of [3H]-CP-55940 from human recombinant CB2 receptor expressed in HEK293 cells at 10 uM; type: cell-based; how it was run: as §1
Homo sapiens = species on record: Homo sapiens; test: Selectivity index, ratio of Ki for human recombinant CB1 receptor to Ki for human recombinant CB2 receptor; how it was run: as §1

Ratio Ki (Homo sapiens) | SMILES | inhibition [1] | IC50 (Cannabinoid receptor 1 [2]) [µM] | Ki (Cannabinoid receptor 1 [2]) [µM] | Activity (Cannabinoid receptor 1 [3]) [%] | IC50 (Cannabinoid receptor 2 [4]) [µM] | Ki (Cannabinoid receptor 2 [4]) [µM] | Activity (Cannabinoid receptor 2 [5]) [%]
– | COc1ccc(/C=C/C(=O)CCC(=O)NCCO)cc1OC | inactive | > 10 | > 10 | < 50 | > 10 | > 10 | < 50
– | O=C(CCC(=O)N1CCOCC1)c1ccc(-c2ccccc2)cc1 | inactive | > 10 | > 10 | 12.2 | > 10 | > 10 | 14.9
> 4 | CCOC(=O)CNC(=O)CCC(=O)/C=C/c1ccc2ccccc2c1 | inactive | > 10 | > 10 | 5.73 | 9.82 | 2.5 | 54.6
> 4.41 | O=C(/C=C/c1ccc2ccccc2c1)CCC(=O)NCCO | inactive | > 10 | > 10 | 0 | 1 | 1.03 | 56.5
– | COc1ccc(/C=C/C(=O)CCC(=O)Nc2ccc(O)cc2)cc1 | inactive | > 10 | > 10 | < 50 | > 10 | > 10 | < 50
– | O=C(/C=C/c1ccc2ccccc2c1)CCC(=O)NC1CC1 | inactive | > 10 | > 10 | 3.25 | > 10 | > 10 | 35.6
> 4.44 | O=C(CCC(=O)NCCO)CCc1ccc(-c2ccccc2)cc1 | inactive | > 10 | > 10 | 10.9 | 8.85 | 2.25 | 53
– | O=C(/C=C/c1ccc2ccccc2c1)CCCC(=O)N1CCCCC1 | inactive | > 10 | > 10 | 34 | > 10 | > 10 | 36.8
– | O=C(/C=C/c1ccc(-c2ccccc2)cc1)CCC(=O)NCCO | inactive | > 10 | > 10 | 5.25 | > 10 | > 10 | 46.1
– | O=C(O)CCCC(=O)/C=C/c1ccc2ccccc2c1 | inactive | > 10 | > 10 | 21.5 | > 10 | > 10 | 23.4
– | O=C(O)CCC(=O)/C=C/c1ccc2ccccc2c1 | inactive | > 10 | > 10 | 11.8 | > 10 | > 10 | 13.7
> 4.9 | O=C(/C=C/c1ccc2ccccc2c1)CCCC(=O)NC1CC1 | inactive | > 10 | > 10 | 15.3 | 8.02 | 2.04 | 56.7
– | C[C@H](CO)NC(=O)CCC(=O)/C=C/c1ccc2ccccc2c1 | inactive | > 10 | > 10 | 2.48 | > 10 | > 10 | 38.3
– | CCOC(=O)CNC(=O)CCCC(=O)/C=C/c1ccc2ccccc2c1 | inactive | > 10 | > 10 | 41.5 | > 10 | > 10 | 41.7
– | COc1ccc(/C=C/C(=O)CCC(=O)N2CCCCC2)cc1OC | inactive | > 10 | > 10 | < 50 | > 10 | > 10 | 50
– | O=C(/C=C/c1ccc2ccccc2c1)CCC(=O)N(CCO)CCO | inactive | > 10 | > 10 | 1.81 | > 10 | > 10 | 27.3
– | O=C(/C=C/c1ccc2ccccc2c1)CCC(=O)Nc1ccc(O)cc1 | inactive | > 10 | > 10 | < 50 | > 10 | > 10 | < 50
– | C[C@@H](CO)NC(=O)CCCC(=O)/C=C/c1ccc2ccccc2c1 | inactive | > 10 | > 10 | > 10 | > 10 | > 10 | 37.7
– | O=C(/C=C/c1ccc2ccccc2c1)CCC(=O)N1CCCCC1 | inactive | > 10 | > 10 | < 50 | > 10 | > 10 | < 50
> 9.71 | O=C(/C=C/c1ccc2ccccc2c1)CCCC(=O)NCCO | inactive | > 10 | > 10 | 4.58 | 4.08 | 1.03 | 72
